Legend:
[1] = species: Rattus norvegicus; assay: Selectivity ratio of Ki for sigma 2 receptor in rat liver membranes to Ki for sigma 1 receptor in rat liver membranes; assay type: cell membranes; conditions: Membrane
[2] = biological target: Sigma non-opioid intracellular receptor 1 (Rattus norvegicus, UniProt Q9R0C9); assay: Displacement of [3H](+)-pentazocine from sigma 1 receptor in rat liver membranes; assay type: cell membranes, Membrane
Procedure, shortened: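 Rat liver membranes in a 96-well high-throughput format. Sigma-1 sites labeled with 5 nM [3H](+)-pentazocine. Nonspecific binding defined with 10 μM haloperidol. Ki values derived from displacement.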

[3] = Displacement of [3H]DTG from sigma 2 receptor in rat liver membranes; assay type: cell membranes, Membrane
Procedure, shortened: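 Rat liver membranes in a 96-well high-throughput format. Sigma-2 sites labeled with 5 nM [3H]DTG, with 300 nM (+)-pentazocine present to mask sigma-1. Nonspecific binding defined with 10 μM haloperidol. Ki values derived from displacement.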

[4] = species: Cavia porcellus; assay: Selectivity ratio of Ki for sigma 2 receptor in guinea pig brain membranes to Ki for sigma 1 receptor in guinea pig brain membranes; assay type: cell membranes
[5] = Binding affinity to sigma 2 receptor in guinea pig brain membranes; assay type: cell membranes, Cavia porcellus, Membrane

Chain of Sigma non-opioid intracellular receptor 1 (Q9R0C9 whole entry): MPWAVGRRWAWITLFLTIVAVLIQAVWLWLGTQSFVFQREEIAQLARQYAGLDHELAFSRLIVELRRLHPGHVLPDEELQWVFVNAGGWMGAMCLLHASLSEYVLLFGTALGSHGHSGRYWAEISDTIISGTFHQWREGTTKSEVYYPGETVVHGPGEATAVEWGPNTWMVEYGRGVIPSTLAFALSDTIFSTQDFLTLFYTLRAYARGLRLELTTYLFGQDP

Row | SMILES | Ratio Ki [1] | Ki [2] | Ki [3] | Ratio Ki [4] | Ki [5]
1 | O=c1sc2cc(CCCF)ccc2n1CCN1CCCCCC1 | 486 | – | – | – | –
2 | CCC(=O)c1ccc2c(c1)sc(=O)n2CCN1CCCC1 | 41 | 116 nM | 4790 nM | – | –
3 | O=c1sc2ccccc2n1CCN1CCCC1 | 14 | 578 nM | 8260 nM | – | –
4 | CCCCc1ccc2c(c1)sc(=O)n2CCCCCCN1CCCCCC1 | 0.3 | 12 nM | 4.1 nM | – | –
5 | CCCc1ccc2c(c1)sc(=O)n2CCN1CCCCCC1 | 169 | 1.6 nM | 270 nM | > 1000 | > 1000 nM
6 | O=c1sc2ccccc2n1CCCN1CCCCCC1 | 43 | 4.1 nM | 177 nM | – | –
7 | CCC(=O)c1ccc2c(c1)sc(=O)n2CCCCCN1CCCCCC1 | 0.7 | 12.2 nM | 8.3 nM | – | –
8 | CCCc1ccc2c(c1)sc(=O)n2CCCCN1CCCCCC1 | 0.7 | 6.1 nM | 4.3 nM | – | –
9 | CCCc1ccc2c(c1)sc(=O)n2CCCCCCN1CCCCCC1 | 0.4 | 6.3 nM | 2.3 nM | – | –
10 | CCCC(=O)c1ccc2c(c1)sc(=O)n2CCCCCN1CCCCCC1 | 0.4 | 16.3 nM | 5.7 nM | – | –
11 | O=c1sc2ccccc2n1CCCCCCN1CCCCCC1 | 0.3 | 7.5 nM | 2.4 nM | – | –
12 | CCC(=O)c1ccc2c(c1)sc(=O)n2CCCCCCN1CCCCCC1 | 0.1 | 10.4 nM | 1.1 nM | – | –
13 | CCCCc1ccc2c(c1)sc(=O)n2CCCCN1CCCCCC1 | 2.4 | 1.9 nM | 4.4 nM | – | –
14 | O=c1sc2ccccc2n1CCN1CCCCCCC1 | 74 | 9.7 nM | 716 nM | – | –
15 | O=c1sc2ccccc2n1CCCCN1CCCCCC1 | 31 | 3.2 nM | 101 nM | – | –
16 | CCCCc1ccc2c(c1)sc(=O)n2CCCN1CCCCCC1 | 7 | 2.2 nM | 15.3 nM | – | –
17 | CCC(=O)c1ccc2c(c1)sc(=O)n2CCCN1CCCCCC1 | 83 | 3.7 nM | 305 nM | – | –
18 | CCC(=O)c1ccc2c(c1)sc(=O)n2CCN1CCCCCC1 | 484 | 4.5 nM | 2180 nM | – | –
19 | CCCC(=O)c1ccc2c(c1)sc(=O)n2CCCCCCN1CCCCCC1 | 0.2 | 10.8 nM | 2.3 nM | – | –
20 | CCCC(=O)c1ccc2c(c1)sc(=O)n2CCCN1CCCCCC1 | 39 | 2.6 nM | 104 nM | – | –
21 | CCCC(=O)c1ccc2c(c1)sc(=O)n2CCCCN1CCCCCC1 | 4.5 | 4.8 nM | 21.6 nM | – | –
22 | CCC(=O)c1ccc2c(c1)sc(=O)n2CCCCN1CCCCCC1 | 3 | 10.3 nM | 30.3 nM | – | –
23 | CCCc1ccc2c(c1)sc(=O)n2CCCCCN1CCCCCC1 | 0.3 | 4.6 nM | 1.6 nM | – | –
24 | CCCc1ccc2c(c1)sc(=O)n2CCCN1CCCCCC1 | 13 | 1.4 nM | 17.2 nM | – | –
25 | O=c1sc2ccccc2n1CCCCCN1CCCCCC1 | 0.4 | 7 nM | 2.5 nM | – | –

Source: ChEMBL document CHEMBL2413075, “Structure activity relationship study of benzo[d]thiazol-2(3H)one based σ receptor ligands” (Bioorg Med Chem Lett, 2013)
